Laboratory results published in ChEMBL document CHEMBL1148652, “Design of potent, orally available antagonists of the transient receptor potential vanilloid 1. Structure-activity relationships of 2-piperazin-1-yl-1H-benzimidazoles” (J Med Chem, 2006).
Calls of active or inactive are those of the source. The rule behind the calls is not given here.

Key:
[1] = Volume of distribution in Sprague-Dawley rat at 1 mg/kg, iv; type: ADME, organism-based; set-up: dose 1 mg/kg, route intravenous; conditions: in vivo, read-out: Vdss
[2] = Tmax in Sprague-Dawley rat at 5 mg/kg, po; type: ADME, organism-based; set-up: dose 5 mg/kg, route oral; conditions: in vivo
[3] = molecular target: T1, Transient receptor potential cation channel subfamily V member 1 (Rattus norvegicus, UniProt O35433); experiment: Antagonist activity against acid-induced 45calcium ion uptake in CHO cells expressing rat TRPV1 at pH5; type: functional, cell-based
Method in brief: (§1)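 CHO cells recombinantly expressing rat TRPV1; inhibition of 45Ca2+ uptake triggered by capsaicin or by acid, pH 5. Functional IC50 in nM, averaged over at least two independent experiments, each with three replicates per concentration.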

[4] = Clearance in Sprague-Dawley rat at 1 mg/kg, iv; type: ADME, organism-based; set-up: dose 1 mg/kg, route intravenous; conditions: in vivo
[5] = Cmax in Sprague-Dawley rat at 5 mg/kg, po; type: ADME, organism-based; set-up: dose 5 mg/kg, route oral; conditions: in vivo
[6] = molecular target: Transient receptor potential cation channel subfamily V member 1 (Rattus norvegicus) (UniProt O35433); experiment: Antinociceptive activity in Sprague-Dawley rat assessed as reversal of CFA-induced thermal hyperalgesia; type: functional
Method in brief: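 Thermal hyperalgesia induced in rats by complete Freund's adjuvant; reversal assessed after oral dosing at 30 mg/kg.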

[7] = molecular target: Transient receptor potential cation channel subfamily V member 1 (Rattus norvegicus) (UniProt O35433); experiment: Antinociceptive activity in po dosed Sprague-Dawley rat assessed as ability to block capsaicin-induced paw flinching; type: functional, organism-based
Method in brief: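 Rats dosed orally, then challenged with intraplantar capsaicin (0.5 µg/[…] per paw) to provoke flinching. Eight animals per group; ED50 taken from dose-response.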

[8] = molecular target: T1, Transient receptor potential cation channel subfamily V member 1; experiment: Antagonist activity against capsaicin-induced 45calcium ion uptake in CHO cells expressing rat TRPV1; type: functional, cell-based; method in brief: as §1
[9] = Oral bioavailability in Sprague-Dawley rat; type: ADME, organism-based; conditions: in vivo
[10] = Elimination half life in Sprague-Dawley rat at 1 mg/kg, iv; type: ADME, organism-based; set-up: dose 1 mg/kg, route intravenous; conditions: in vivo

T1 sequence (O35433 whole entry): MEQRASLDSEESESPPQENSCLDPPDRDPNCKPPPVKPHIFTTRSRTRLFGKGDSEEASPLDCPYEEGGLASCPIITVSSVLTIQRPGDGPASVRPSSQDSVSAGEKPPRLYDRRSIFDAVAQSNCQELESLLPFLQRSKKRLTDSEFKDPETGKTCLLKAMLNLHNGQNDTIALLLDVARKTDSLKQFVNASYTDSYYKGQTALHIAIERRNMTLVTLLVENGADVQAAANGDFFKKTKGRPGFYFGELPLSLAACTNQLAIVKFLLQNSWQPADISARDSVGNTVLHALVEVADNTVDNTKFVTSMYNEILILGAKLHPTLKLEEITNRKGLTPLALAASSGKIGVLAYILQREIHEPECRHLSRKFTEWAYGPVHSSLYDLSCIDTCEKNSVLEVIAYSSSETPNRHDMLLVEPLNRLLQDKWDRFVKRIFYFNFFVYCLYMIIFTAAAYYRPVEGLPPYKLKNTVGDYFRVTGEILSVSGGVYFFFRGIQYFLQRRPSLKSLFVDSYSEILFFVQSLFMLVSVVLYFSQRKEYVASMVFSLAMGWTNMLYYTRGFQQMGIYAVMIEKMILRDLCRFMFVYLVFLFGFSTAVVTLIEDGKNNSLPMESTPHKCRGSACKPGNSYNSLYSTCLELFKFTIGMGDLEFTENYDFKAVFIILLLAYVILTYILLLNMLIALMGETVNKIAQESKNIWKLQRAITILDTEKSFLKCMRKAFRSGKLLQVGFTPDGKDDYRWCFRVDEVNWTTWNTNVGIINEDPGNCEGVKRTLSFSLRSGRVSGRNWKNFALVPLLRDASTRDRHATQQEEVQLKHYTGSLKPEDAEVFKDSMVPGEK
Sequence of Transient receptor potential cation channel subfamily V member 1 (Rattus norvegicus) (O35433 whole entry): as above

| Compound | IC50 [3] | IC50 [8] | also measured |
| --- | --- | --- | --- |
| Fc1ccc2[nH]c(N3CCN(c4ncccc4C(F)(F)F)CC3)nc2c1 | > 4000 nM | > 4000 nM |  |
| C[C@@H]1CN(c2ncc(C(=O)O)cc2Cl)CCN1c1nc2c(-c3cc(F)c(F)c(F)c3)cc(C(F)(F)F)cc2[nH]1 | 27 nM | 46 nM |  |
| FC(F)(F)c1ccc2[nH]c(N3CCN(c4ncccc4Cl)CC3)nc2c1 | 705 nM | 309 nM |  |
| FC(F)(F)c1ccc2[nH]c(N3CCN(c4ncccc4C(F)(F)F)CC3)nc2n1 | 1410 nM | 1090 nM |  |
| Fc1cc(CNc2cc(C(F)(F)F)cc3[nH]c(N4CCN(c5ncccc5C(F)(F)F)CC4)nc23)cc(F)c1F | 81 nM | 132 nM |  |

Stronger by IC50 [3], values ahead:

| IC50 [3] | IC50 [8] | Compound | also measured |
| --- | --- | --- | --- |
| 0.9 nM | 0.9 nM | C[C@@H]1CN(c2ncc(C(O)CO)cc2Cl)CCN1c1nc2c(-c3cc(F)c(F)c(F)c3)cc(C(F)(F)F)cc2[nH]1 (mixture of isomers) | Vd [1]: 1.89 L/kg; Tmax [2]: 4 h; clearance [4]: 4.5 mL/min/kg; Cmax [5]: 617 ng/mL; Activity [6]: Active; ED50 [7]: 8.8 mg/kg; bioavailability [9]: 17%; half-life [10]: 5.6 h |
| 26 nM | 33 nM | Fc1cc(-c2cc(C(F)(F)F)cc3[nH]c(N4CCN(c5ncccc5C(F)(F)F)CC4)nc23)cc(F)c1F |  |
| 1.2 nM | 1.6 nM | C[C@@H]1CN(c2ncc(CO)cc2Cl)CCN1c1nc2cc(C(F)(F)F)cc(NC(=O)C3CCCCC3)c2[nH]1 |  |
| 0.9 nM | 1.9 nM | C[C@@H]1CN(c2ncc(CO)cc2Cl)CCN1c1nc2c(N(Cc3ccccc3)Cc3ccccc3)cc(C(F)(F)F)cc2[nH]1 |  |
